Drawing on ChEMBL document CHEMBL2146386, “Hispolon attenuates balloon-injured neointimal formation and modulates vascular smooth muscle cell migration via AKT and ERK phosphorylation” (J Nat Prod, 2012), this text covers Activity, inhibition and IC50 for one compound.

For data set [1], the system named is Rattus norvegicus. The experiment in a line: Antirestenotic activity in Sprague-Dawley rat assessed as reduction in balloon injury-induced neointimal:[…] area ratio in carotid artery at 20 mg/mL, administered topically measured after 2 weeks by hematoxylin and eosin staining method relative to vehicle-treated control. Also noted: scale not given: the % may be the effect or the level left. The class given is functional. In a few lines:
(§1)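 Male Sprague–Dawley rats (350–400 g) underwent carotid balloon injury, 8 per group: untreated injury control or a 10 or 20 mg/mL solution. Sham controls were included. Vessels were embedded, cut into 10 μm sections and stained with H&E. The neointimal:media area ratio was measured by computerized image analysis. Two separate experiments.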

Data set [2] concerns the target Focal adhesion kinase 1 (Rattus norvegicus) (UniProt O35346). Kind of data set: Inhibition of FAK-mediated FBS-induced cell migration of rat A10 cells at 10 ug/mL after 18 hrs by scratch-wound assay. The class given is cell-based. In a few lines:
(§2)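 A10 VSMC (3 × 10^4) grown to 80–90% confluence in six-well plates, and the monolayer centre scraped with a micropipet tip. After a PBS wash, cells were exposed to 10, 15 or 20 μg/mL and photographed at 18 h. Cells crossing lines drawn at the original wound edges were counted in six random fields per triplicate treatment. Three experiments.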

Data set [3] has the same target. The experiment in a line: Inhibition of FAK-mediated FBS-induced migration of rat A10 cells at 15 and 20 ug/mL after 18 hrs by transwell assay. It is filed as cell-based. In a few lines: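 Trans-well chambers with 6.5 mm polycarbonate filters, 8 μm pores. A10 VSMC (4 × 10^5 mL−1) with 0–20 μg/mL in serum-free DMEM were placed in the upper chamber for 18 h at 37 °C. Cells on the lower filter surface were methanol-fixed, Giemsa-stained and counted at 200× in 10 random fields. Three experiments in duplicate.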

For data set [4] the target is unchanged. Kind of data set: Inhibition of FAK-mediated […] activity in rat A10 cells after 24 hrs by zymographic analysis. It is filed as cell-based. In a few lines: (§3)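 Culture medium of A10 VSMC treated 24 h was electrophoresed (120 V, 90 min) in 10% SDS-PAGE with 0.1% gelatin. Gels were washed in 2.5% Triton X-100, then incubated overnight (12–15 h) at 37 °C in 40 mM Tris-HCl pH 8.0 with 10 mM CaCl2 and 1% NaN3. Stained with Coomassie blue and destained.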

Data set [5] shares this target. The experiment in a line: Inhibition of FAK phosphorylation in rat A10 cells after 24 hrs by Western blot analysis. The class given is cell-based. In a few lines: (§4)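 A10 VSMC in six-well plates incubated 24 h with 10, 15 and 20 μg/mL in DMEM containing 15% FBS, with 15% FBS as control. Lysed in SDS/DTT buffer at 95 °C. Western blot on PVDF used specific antibodies (p-AKT, PI3K, p-FAK, TIMP-1, TIMP-2), β-actin loading control, ECL detection, and densitometry relative to control as 100%.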
(Immunoblotting shows a protein as a band on a membrane.)

Data set [6] has the same target. The experiment in a line: Inhibition of FAK in rat A10 cells assessed as inhibition of serum-induced AKT phosphorylation after 24 hrs by Western blot analysis. It is filed as cell-based. In a few lines: as §4
The target is the same in data set [7]. The experiment in a line: Inhibition of FAK-mediated ERK2 phosphorylation in rat A10 cells after 30 mins by Western blot analysis. It is filed as cell-based. The essentials:
(§5)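 Western blot of A10 VSMC after 30 min exposure to 10, 15 and 20 μg/mL, probed for phosphorylated ERK1/2 alongside total ERK1/2. Serum-stimulated cells served as comparison. ECL detection.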

The test system of data set [8] is A10. Kind of data set: Antiproliferative activity against rat A10 cells at 5 to 25 ug/mL after 24 hrs by MTT assay relative to control. It is filed as cell-based. The note with it: a10, 24 h. The essentials:
(§6)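 A10 rat aortic VSMC seeded at 1 × 10^4 cells/well in DMEM with 10% FBS for 24 h, washed, then exposed for 24 h to 10% FBS alone or serial dilutions (5–40 μg/mL). MTT added (3 mg/mL stock in PBS) for 2 h at 37 °C, formazan dissolved in DMSO, absorbance read at 570 nm. Three separate experiments.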

The subject of data set [9] is A10. The experiment in a line: Antiproliferative activity against rat A10 cells after 24 hrs by MTT assay. It is filed as cell-based. In a few lines:
as §6

Data set [10] has as its system A10. The experiment in a line: Upregulation of TIMP1 expression in rat A10 cells after 24 hrs by Western blot analysis. It is filed as functional, cell-based. In a few lines: as §4
For data set [11], the system named is A10. The experiment in a line: Upregulation of TIMP2 expression in rat A10 cells after 24 hrs by Western blot analysis. It is filed as functional, cell-based. In a few lines:
as §4

Data set [12] concerns the target Focal adhesion kinase 1 (Rattus norvegicus) (UniProt O35346). The experiment in a line: Inhibition of FAK in rat A10 cells assessed as inhibition of serum-induced PI3K expression after 24 hrs by Western blot analysis. It is filed as cell-based. In a few lines: as §4
Data set [13] relates to Rattus norvegicus. The experiment in a line: Antirestenotic activity in Sprague-Dawley rat assessed as reduction in balloon injury-induced PCNA expression in carotid artery at 10 and 20 mg/mL, administered topically measured after 2 weeks by immunohistochemistry.
Data set [14] has as its system A10. Kind of data set: Antiproliferative activity against rat A10 cells at 30 to 40 ug/mL after 24 hrs by MTT assay relative to control. The note with it: a10, 24 h. The class given is cell-based. The essentials: as §6
A general note: Tetrazolium dyes change colour on reduction, which living cells bring about.

In data set [15] the test system is A10. The experiment in a line: Induction of apoptosis in rat A10 cells assessed as sub-G1 cells at 10 to 40 ug/mL after 24 hrs by PI-staining based flow cytometric analysis relative to vehicle-treated control. It is filed as cell-based. The conditions noted are these: a10, 24 h. In a few lines: (§7)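 A10 VSMC treated 24 h with 10–60 μg/mL in 15% FBS, with […] alone as control. Cells harvested with trypsin-EDTA, fixed in 70% ethanol and stained with propidium iodide plus RNase A and Nonidet P-40 for at least 30 min on ice in the dark. Three experiments.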
Background: In flow cytometry, cells or beads pass a laser one at a time.

Data set [16] deals with Focal adhesion kinase 1 (Rattus norvegicus) (UniProt O35346). The experiment in a line: Inhibition of FAK-mediated FBS-induced cell migration of rat A10 cells at 15 ug/mL after 18 hrs by scratch-wound assay. The class given is cell-based. The essentials: as §2
Sequence of Focal adhesion kinase 1 (Rattus norvegicus) (O35346 whole entry): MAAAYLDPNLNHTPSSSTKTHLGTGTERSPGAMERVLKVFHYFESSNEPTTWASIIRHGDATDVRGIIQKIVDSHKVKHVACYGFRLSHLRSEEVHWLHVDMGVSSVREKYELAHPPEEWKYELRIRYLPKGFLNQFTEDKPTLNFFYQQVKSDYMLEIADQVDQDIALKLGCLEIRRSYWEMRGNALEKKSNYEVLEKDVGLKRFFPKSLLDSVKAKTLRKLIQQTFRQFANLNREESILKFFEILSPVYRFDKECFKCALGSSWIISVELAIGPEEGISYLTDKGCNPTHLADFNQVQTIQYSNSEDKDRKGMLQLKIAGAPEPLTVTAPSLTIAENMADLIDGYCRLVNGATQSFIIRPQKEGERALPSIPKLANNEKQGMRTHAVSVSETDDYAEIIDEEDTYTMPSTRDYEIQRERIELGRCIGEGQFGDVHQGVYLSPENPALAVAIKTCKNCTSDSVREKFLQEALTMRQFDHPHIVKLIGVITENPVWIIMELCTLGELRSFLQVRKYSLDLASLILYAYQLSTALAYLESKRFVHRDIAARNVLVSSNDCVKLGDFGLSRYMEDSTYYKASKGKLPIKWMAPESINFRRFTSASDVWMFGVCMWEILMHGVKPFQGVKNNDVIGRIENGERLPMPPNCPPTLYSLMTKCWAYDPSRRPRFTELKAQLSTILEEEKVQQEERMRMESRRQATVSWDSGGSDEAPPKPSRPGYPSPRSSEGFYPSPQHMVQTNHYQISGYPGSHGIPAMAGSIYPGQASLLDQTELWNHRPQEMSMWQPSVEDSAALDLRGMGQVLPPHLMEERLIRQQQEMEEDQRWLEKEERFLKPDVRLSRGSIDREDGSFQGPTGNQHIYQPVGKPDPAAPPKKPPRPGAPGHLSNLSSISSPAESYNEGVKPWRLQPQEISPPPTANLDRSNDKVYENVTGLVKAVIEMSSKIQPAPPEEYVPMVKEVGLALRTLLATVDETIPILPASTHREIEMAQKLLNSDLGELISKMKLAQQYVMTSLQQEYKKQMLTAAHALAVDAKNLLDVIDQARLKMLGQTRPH
Data set [17] concerns A10. Kind of data set: Induction of cell cycle arrest in rat A10 cells assessed as S phase cells at 10 to 40 ug/mL after 24 hrs by PI-staining based flow cytometric analysis relative to vehicle-treated control. The note with it: a10, 24 h. The essentials: as §7
Data set [18] addresses Focal adhesion kinase 1 (Rattus norvegicus) (UniProt O35346). Kind of data set: Inhibition of FAK-mediated ERK1 phosphorylation in rat A10 cells after 30 mins by Western blot analysis. It is filed as cell-based. In a few lines: as §5
For data set [19] the target is unchanged. The experiment in a line: Inhibition of FAK-mediated MMP2 activity in rat A10 cells after 24 hrs by zymographic analysis. It is filed as cell-based. In a few lines:
as §3

Data set [20] deals with Rattus norvegicus. Kind of data set: Antirestenotic activity in Sprague-Dawley rat assessed as reduction in balloon injury-induced neointimal:[…] area ratio in carotid artery at 10 mg/mL, administered topically measured after 2 weeks by hematoxylin and eosin staining method relative to vehicle-treated control. The class given is functional. Also noted: scale not given: the % may be the effect or the level left. In a few lines: as §1

Data set [21] concerns the target Focal adhesion kinase 1 (Rattus norvegicus) (UniProt O35346). The experiment in a line: Inhibition of FAK-mediated FBS-induced cell migration of rat A10 cells at 20 ug/mL after 18 hrs by scratch-wound assay. The class given is cell-based. The essentials:
as §2

Converted amounts (≈) assume the structure as drawn. The source made the active and inactive calls. No cut-off for these calls is given here.

Take `CC(=O)/C=C(O)/C=C/c1ccc(O)c(O)c1` [HISPOLON]: the Activity with Rattus norvegicus [1] was 58%; with A10 [8], under 10%; in the data set with A10 [9] (rat, a10, 24 h), “Dose-dependent effect”; in the data set with A10 [10], “Dose-dependent effect”; in the data set with A10 [11], “Dose-dependent effect”; with A10 [14], “Toxic”. Besides, the Activity result is reported as “Non-toxic” with A10 [15], “Non-toxic” in the data set on A10 [17] and 25% with Rattus norvegicus [20]. The inhibition – broadly, how much of the control response was suppressed – in data set [2] was 12%; in data set [4] it was “Dose-dependent effect”; in data set [5] it was “Dose-dependent effect”; in data set [6], “Dose-dependent effect”; in data set [7], “Dose-dependent effect”; in data set [12], “Dose-dependent effect”. Also, the inhibition was 6.51% in data set [16], “Dose-dependent effect” in data set [18], “Dose-dependent effect” in data set [19] and 43.2% in data set [21]. The inhibition result in data set [3] is “Active”. Further, half-maximal inhibition in the data set with A10 [9] (Rattus norvegicus, A10, 24 h) (IC50) was put at 37 µg/mL (≈ 168 µM). Besides, in the data set on Rattus norvegicus [13], the outcome was Active.
